Measured values reported in the RNAGym collection of RNA variant scans (doi:10.1126/science.aae0568).
Variants at the floor of the assay were thinned out.

B1: tRNA (parent)
chain: GUUCCGUUGGCGUAAUGGUAACGCGUCUCCCUCCUAAGGAGAAGACUGCGGGUUCGAGUCCCGUACGGAACG

Variants of: B1
Assay: yeast fitness relative to wild type (ratio to wild type); higher = fitter; tRNA-Arg(CCU), competitive growth, 37 C, YPD
Summary of the method: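 For this measurement, the tRNA-Arg(CCU) gene was varied by chemical synthesis at a 3% per-site mutation rate across 69 sites, and each variant was placed at the native genomic locus in Saccharomyces cerevisiae. The pooled strains went through a 24-hour competition in YPD at 37°C in six parallel replicates, with amplicons from start and end populations read by 100-nucleotide paired-end sequencing. Darwinian fitness relative to wild type followed from the change in each genotype's frequency. Genotypes needed ≥ 100 starting reads, and estimates < 0.5 were set to 0.5.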

First: C27G G56A A65G
Second: C27U C29G C46A
The yeast fitness of the first is lower: 0.535 for the first, 0.539 for the second.

Compared with C27G U32A G39A, C27U G51C C55A C66U is lower in yeast fitness: 0.572 for the first, 0.53 for the second.

Compared with C27U C31G A43C C49G G52C U59G, C27U C31G A43C C49G G52C U59A is higher in yeast fitness: ≤ 0.5 for the first, 0.54 for the second.

Compared with U28A A45C, C27U C62A C66U is lower in yeast fitness: 0.79 for the first, ≤ 0.5 for the second.

U28A C30U A40G U54G and U28A C31U C34U cannot be ordered by yeast fitness: ≤ 0.5 for the first, ≤ 0.5 for the second.

Compared with U28A C31U A65U, C27U C30A is higher in yeast fitness: 0.546 for the first, 0.773 for the second.

Compared with C27U C30U, C27U A36C G56C G68A A70U is lower in yeast fitness: 0.825 for the first, ≤ 0.5 for the second.

Going from C27U U35C A36G to U28A A45C C49A G50A, the yeast fitness falls from 0.566 to ≤ 0.5.

U28A C34A A40G C66A and C27U U35C A37C A40U A43U cannot be ordered by yeast fitness: ≤ 0.5 for the first, ≤ 0.5 for the second.

C27U A36G U47G G50A and U28A C29G A57C G67A cannot be ordered by yeast fitness: ≤ 0.5 for the first, ≤ 0.5 for the second.

C27U C31U U53C A70U and C27U C34U U35C U47C U53G A69U cannot be ordered by yeast fitness: ≤ 0.5 for the first, ≤ 0.5 for the second.

First: C27U C33G A43G A45C C55A
Second: C27U A37U
The yeast fitness of the first is lower: ≤ 0.5 for the first, 0.626 for the second.

Going from C27U A37C to C27U A37G, the yeast fitness rises from 0.664 to 0.899.

Compared with C27U G38A C61U C66A, C27U A40C G58A A70C is higher in yeast fitness: ≤ 0.5 for the first, 0.511 for the second.

Compared with C27U G38C G44C, C27U A57C is higher in yeast fitness: 0.531 for the first, 0.676 for the second.

Compared with C27U A57G, C27U A57U is lower in yeast fitness: 0.959 for the first, 0.668 for the second.

Going from U28A A40C to C27U U28A, the yeast fitness falls from 0.961 to 0.699.

First: C27U U28C
Second: U28A A40G G51C U54A G58C
The yeast fitness of the first is higher: 0.903 for the first, 0.582 for the second.

Going from C27U G48A U59A to C27U A65C A70C, the yeast fitness rises from 0.684 to 0.69.

Compared with C27U C33U G51A, C27U U59G G68C is lower in yeast fitness: 0.612 for the first, 0.539 for the second.

Going from U28A C30A to U28A C30G, the yeast fitness falls from 0.759 to 0.51.

Compared with C27U G52C C60U, U28A C33G A36U A40G U54C is higher in yeast fitness: 0.521 for the first, 0.528 for the second.

Compared with C27U G51A U59A, U28A A36U G48C is lower in yeast fitness: 0.568 for the first, ≤ 0.5 for the second.

C27G U28C G52A C60G G68U A69C and C27U C33A C60U C62G cannot be ordered by yeast fitness: ≤ 0.5 for the first, ≤ 0.5 for the second.

Compared with C27U A36C G68C, U28A A36G A57U A69U is lower in yeast fitness: 0.602 for the first, ≤ 0.5 for the second.

Going from C27U G44C U59G to C27U A42U C62U, the yeast fitness rises from ≤ 0.5 to 0.559.

First: U28A A40C C66U
Second: C27U C30U C34G A37C A57G C61A
The yeast fitness of the first is higher: 0.658 for the first, ≤ 0.5 for the second.

First: C27U A43C U59A C62U
Second: U28A C33G A43C G63A
The yeast fitness of the first is lower: 0.517 for the first, 0.524 for the second.

C27U C30U U53A C66U and C27U G38C A40U A45G G52A A65C cannot be ordered by yeast fitness: ≤ 0.5 for the first, ≤ 0.5 for the second.

Compared with C27U G51A, C27U A36U G38C A43C C66U is lower in yeast fitness: 0.836 for the first, ≤ 0.5 for the second.

First: C27U U53A
Second: C27U C33A A40C
The yeast fitness of the first is higher: 0.628 for the first, 0.574 for the second.

Going from C27U G48A C49U A70U to U28A C33G, the yeast fitness falls from 0.752 to 0.618.

Going from C27U U32C A70C to C27U C31G A43C C49G G52C, the yeast fitness falls from 0.68 to ≤ 0.5.

Going from C27U G44C to C27U A43G, the yeast fitness falls from 1.03 to 0.898.

First: C27U A43C
Second: C27U C34U G44A
The yeast fitness of the first is higher: 0.965 for the first, ≤ 0.5 for the second.

First: C27U C30U C46U U54G A70G
Second: C27U A37C A40U A43U A65U
The yeast fitness of the first is higher: 0.655 for the first, ≤ 0.5 for the second.

U28A A36G A37G and C27G G50A C55G C62G G67U cannot be ordered by yeast fitness: ≤ 0.5 for the first, ≤ 0.5 for the second.

First: U28A A36U G52A
Second: U28A C31G U35C C60U C61U
The yeast fitness of the first is higher: 0.777 for the first, ≤ 0.5 for the second.

First: U28A A36G G52C
Second: U28A A57G
The yeast fitness of the first is lower: ≤ 0.5 for the first, 0.688 for the second.

First: C27U A36U G38C A43C
Second: C27U C34G C62A
The yeast fitness of the first is lower: ≤ 0.5 for the first, 0.586 for the second.

C27U U59A C66U and C27U G58C U59C A70G cannot be ordered by yeast fitness: ≤ 0.5 for the first, ≤ 0.5 for the second.

C27G U53G A70G and U28A C29G C31U U54C cannot be ordered by yeast fitness: ≤ 0.5 for the first, ≤ 0.5 for the second.

U28A C33G A43C C61U A69U and C27G G63A C66G cannot be ordered by yeast fitness: ≤ 0.5 for the first, ≤ 0.5 for the second.

Going from C27U A43C U59A to C27U C60A, the yeast fitness falls from 0.645 to 0.552.

Compared with C27U C60U, C27G U28A is lower in yeast fitness: 0.849 for the first, 0.596 for the second.

Going from C27U G39A G41A A69U to C27U C62U A65U, the yeast fitness rises from 0.674 to 0.718.

C27U C29G C55U A65G C66A and C27U G51C U59C C62A cannot be ordered by yeast fitness: ≤ 0.5 for the first, ≤ 0.5 for the second.

Going from C27U C62U A70C to U28A C29G C33U C34G A42U U59C, the yeast fitness falls from 0.756 to ≤ 0.5.

Going from C27G G68A to C27G G50C C60G, the yeast fitness falls from 0.607 to ≤ 0.5.

First: U28A A65C
Second: C27U C30U U53A A65G A69C
The yeast fitness of the first is higher: 0.675 for the first, ≤ 0.5 for the second.

Going from U28A A37G G41C to C27U U54C G67C, the yeast fitness rises from ≤ 0.5 to 0.54.

First: C27G U32C A42C G48C C55G C60U G68C
Second: C27U C29A
The yeast fitness of the first is lower: ≤ 0.5 for the first, 0.737 for the second.

First: C27U C29U
Second: C27U C49A U64C
The yeast fitness of the first is higher: 0.792 for the first, 0.756 for the second.

First: U28A
Second: C27U C46U G67U
The yeast fitness of the first is higher: 0.892 for the first, 0.626 for the second.

Going from C27U C46U to C27U C46A, the yeast fitness falls from 0.978 to 0.942.

First: C27U C46G
Second: C27U G44C A65U
The yeast fitness of the first is higher: 1.04 for the first, 0.691 for the second.

Compared with C27U C31A G63A, C27U C33U C60G is higher in yeast fitness: ≤ 0.5 for the first, 0.628 for the second.

First: C27U A43C A70U
Second: U28A A36C A45G
The yeast fitness of the first is higher: 0.749 for the first, ≤ 0.5 for the second.

Compared with U28A C29U A45C, U28A A40U C62A is higher in yeast fitness: 0.522 for the first, 0.943 for the second.

First: C27U C60U C66U
Second: C27U C33G A43G G48A G52A
The yeast fitness of the first is higher: 0.695 for the first, ≤ 0.5 for the second.

Going from C27G U28A C30G C31U G67A to U28A A57G C60A, the yeast fitness rises from 0.519 to 0.569.

Going from C27U C34G A45U to C27U C49U C60A C61A, the yeast fitness falls from 0.511 to ≤ 0.5.

C27U C29U C49G A69G and C27U C30G A40C G44A G52A A70U cannot be ordered by yeast fitness: ≤ 0.5 for the first, ≤ 0.5 for the second.

C27U U47C G63A C66U and C27G U32G A42C cannot be ordered by yeast fitness: ≤ 0.5 for the first, ≤ 0.5 for the second.

Compared with C27U G50A G52A U59C C66U, U28A C30U C66U is lower in yeast fitness: 0.53 for the first, ≤ 0.5 for the second.

Compared with C27U A43G G52C C62U G63A, C27U G41C U64C A70C is higher in yeast fitness: ≤ 0.5 for the first, 0.675 for the second.

Going from C27U C30G U32C A70U to C27U C29G C61U, the yeast fitness rises from 0.585 to 0.675.

Compared with U28A A45G C66U, C27U G44C C62U is higher in yeast fitness: 0.538 for the first, 0.733 for the second.

Going from C27U G58C U64C to C27U A36C, the yeast fitness falls from 0.73 to 0.541.

First: C27U A36U
Second: C27U C30G A40G G51C
The yeast fitness of the first is higher: 0.638 for the first, ≤ 0.5 for the second.

Compared with C27U A36C G39C G48C G63U, C27G U53C is lower in yeast fitness: 0.547 for the first, ≤ 0.5 for the second.

Compared with C27U G39A C46U, C27U C33G A43G is lower in yeast fitness: 0.918 for the first, ≤ 0.5 for the second.

C27G G51A G63C and C27U C31G C55G cannot be ordered by yeast fitness: ≤ 0.5 for the first, ≤ 0.5 for the second.

Going from C27U C46U A65U A70C to C27U C34U A45G U47C C60G, the yeast fitness falls from 0.828 to ≤ 0.5.

Going from C27U C31G to C27U C31U, the yeast fitness rises from 0.713 to 1.07.

Going from C27U U28A A40U to C27U C46A A70G, the yeast fitness falls from 0.671 to 0.66.

Compared with C27U C34G A37C, C27U C33G A43G A57G C61U C62U is higher in yeast fitness: ≤ 0.5 for the first, 0.509 for the second.

Compared with C27U C34G A57G C62A, C27U C30U U53A A69C is higher in yeast fitness: ≤ 0.5 for the first, 0.507 for the second.

C27G U28G A36U A45U C49G and C27U U32C G41A C55A G63C cannot be ordered by yeast fitness: ≤ 0.5 for the first, ≤ 0.5 for the second.

Going from C27U G44A C49U G52A A57C to C27U A36C G39C G48C G63U A70U, the yeast fitness rises from ≤ 0.5 to 0.636.

Going from C27U A69C to C27U A36U G38C A43C G63A, the yeast fitness falls from 1.01 to ≤ 0.5.

Going from C27U C66A to C27G U47C, the yeast fitness falls from 0.701 to 0.652.

C27U C31A A57U and C27G G48C A69G cannot be ordered by yeast fitness: ≤ 0.5 for the first, ≤ 0.5 for the second.

Variant U28A A42C C49G C62U has a yeast fitness of 0.585.
